# Data taken from ChEMBL document CHEMBL5724801, “EUbOPEN Chemogenomics Library - Multiplex” (2024).
# Several values for one entry are separate records, joined by “and”; a condition that tells them apart may be missing. Equal values may be shown once.
# Test system: HEK-293T
# Assay: Multiplex assay against HEK293T
# Format: toxicity, cell-based
# Settings: human, 12 h, 1 µM, compound concentration 1 uM
# Outline: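 Values for tubulin, mitochondrial-mass and membrane-permeability phenotypes are per cents of cells with healthy nuclei. These cells were identified by CellPathfinder machine-learning gating of live cells that had been stained at seeding with Hoechst33342, BioTracker Green Microtubule Cytoskeleton Dye, MitoTracker Red and Annexin V Alexa Fluor 680 and imaged on a CQ1 microscope at 37°C and 5% CO2 after compound addition. The gating first set Hoechst high-intensity objects apart from normal cells, then split normal cells into healthy, pyknosed or fragmented nuclei, and pyknosed cells into mitotic or apoptotic.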
SMILES,Population Apoptotic (%),Population Fragmented Nuclei (%),Population Healthy Nuclei (%),Population Hoechst High Intensity Objects (%),Population Membrane Permeable-Phenotype (%),Population Mitochondria Different-Phenotype (%),Population Mitotic Cells (%),Population Normal (%),Population Pyknosed Nuclei (%),Population Tubulin-Different-Phenotype (%)
Cl.Cl.OCCOCCN1CCN(C(c2ccccc2)c2ccc(Cl)cc2)CC1 (stereo not drawn) [HYDROXYZINE HYDROCHLORIDE],34% and 70%,7% and 5%,79% and 84%,6% and 9%,0%,48% and 58%,66% and 29%,93% and 90%,13% and 9%,24% and 28%
CCCCC1=NC2(CCCC2)C(=O)N1Cc1ccc(-c2ccccc2-c2nnn[nH]2)cc1 [IRBESARTAN],24% and 28%,9% and 8%,79% and 78%,9% and 4%,0%,34% and 63%,75% and 71%,91% and 95%,10% and 12%,17% and 20%
CC(C)(C)c1cc(C(C)(C)C)c(NC(=O)c2c[nH]c3ccccc3c2=O)cc1O [IVACAFTOR],10.06% and 8.26%,0% and 2.11%,51.67% and 21.13%,0.3% and 0%,0.59% and 0%,31.76% and 13.33%,89.94% and 91.74%,99.7% and 100%,48.33% and 76.76%,
CN1[C@@H](CC(=O)c2ccccc2)CCC[C@H]1C[C@H](O)c1ccccc1.Cl [LOBELINE HYDROCHLORIDE],5.84% and 10.26%,1.05% and 2.84%,,0.52% and 0%,0%,33.04% and 30%,94.16% and 89.74%,99.48% and 100%,40.31% and 82.98%,

# Same assay, conditions: human, 12 h, 1 µM, compound concentration 1 uM
row,SMILES,Total Cell Count
1,Cl.Cl.OCCOCCN1CCN(C(c2ccccc2)c2ccc(Cl)cc2)CC1 (stereo not drawn) [HYDROXYZINE HYDROCHLORIDE],394 and 362
2,CCCCC1=NC2(CCCC2)C(=O)N1Cc1ccc(-c2ccccc2-c2nnn[nH]2)cc1 [IRBESARTAN],500 and 353
3,CC(C)(C)c1cc(C(C)(C)C)c(NC(=O)c2c[nH]c3ccccc3c2=O)cc1O [IVACAFTOR],330 and 142
4,CN1[C@@H](CC(=O)c2ccccc2)CCC[C@H]1C[C@H](O)c1ccccc1.Cl [LOBELINE HYDROCHLORIDE],384 and 141

# Same assay, conditions: human, 12 h, 10 µM, compound concentration 10 uM
SMILES,Population Apoptotic (%),Population Fragmented Nuclei (%),Population Healthy Nuclei (%),Population Hoechst High Intensity Objects (%),Population Membrane Permeable-Phenotype (%),Population Mitochondria Different-Phenotype (%),Population Mitotic Cells (%),Population Normal (%),Population Pyknosed Nuclei (%),Population Tubulin-Different-Phenotype (%)
Cl.Cl.OCCOCCN1CCN(C(c2ccccc2)c2ccc(Cl)cc2)CC1 (stereo not drawn) [HYDROXYZINE HYDROCHLORIDE],49% and 68%,8% and 6%,71% and 73%,11% and 19%,0% and 1%,71% and 83%,50% and 31%,88% and 80%,19% and 20%,65% and 59%
CCCCC1=NC2(CCCC2)C(=O)N1Cc1ccc(-c2ccccc2-c2nnn[nH]2)cc1 [IRBESARTAN],50% and 56%,7% and 6%,70% and 78%,5% and 13%,2% and 0%,46% and 66%,50% and 43%,94% and 86%,22% and 15%,50% and 33%
CC(C)(C)c1cc(C(C)(C)C)c(NC(=O)c2c[nH]c3ccccc3c2=O)cc1O [IVACAFTOR],31.3% and 21.05%,2.9% and 1.94%,,0.72% and 0%,0%,27.01% and 57.89%,68.7% and 78.95%,99.28% and 100%,47.46% and 85.81%,
CN1[C@@H](CC(=O)c2ccccc2)CCC[C@H]1C[C@H](O)c1ccccc1.Cl [LOBELINE HYDROCHLORIDE],13.08% and 13.61%,4.88% and 1.1%,49.83% and 17.68%,0% and 0.55%,0.7% and 0%,17.48% and 37.5%,86.92% and 86.39%,100% and 99.45%,45.3% and 81.22%,

# Same assay, conditions: human, 12 h, 10 µM, compound concentration 10 uM
row,SMILES,Total Cell Count
1,Cl.Cl.OCCOCCN1CCN(C(c2ccccc2)c2ccc(Cl)cc2)CC1 (stereo not drawn) [HYDROXYZINE HYDROCHLORIDE],354 and 327
2,CCCCC1=NC2(CCCC2)C(=O)N1Cc1ccc(-c2ccccc2-c2nnn[nH]2)cc1 [IRBESARTAN],219 and 351
3,CC(C)(C)c1cc(C(C)(C)C)c(NC(=O)c2c[nH]c3ccccc3c2=O)cc1O [IVACAFTOR],278 and 155
4,CN1[C@@H](CC(=O)c2ccccc2)CCC[C@H]1C[C@H](O)c1ccccc1.Cl [LOBELINE HYDROCHLORIDE],287 and 182

# Same assay, conditions: human, 24 h, 1 µM, compound concentration 1 uM
SMILES,Population Apoptotic (%),Population Fragmented Nuclei (%),Population Healthy Nuclei (%),Population Membrane Permeable-Phenotype (%),Population Mitochondria Different-Phenotype (%),Population Mitotic Cells (%),Population Normal (%),Population Pyknosed Nuclei (%),Population Tubulin-Different-Phenotype (%),Total Cell Count
Cl.Cl.OCCOCCN1CCN(C(c2ccccc2)c2ccc(Cl)cc2)CC1 (stereo not drawn) [HYDROXYZINE HYDROCHLORIDE],22% and 43%,10% and 11%,78%,0%,34% and 41%,77% and 56%,97% and 86%,11% and 9%,22% and 17%,566 and 481
CCCCC1=NC2(CCCC2)C(=O)N1Cc1ccc(-c2ccccc2-c2nnn[nH]2)cc1 [IRBESARTAN],31% and 34%,9%,79% and 80%,0%,24% and 45%,68% and 65%,95% and 92%,10% and 9%,15% and 14%,625 and 456
CC(C)(C)c1cc(C(C)(C)C)c(NC(=O)c2c[nH]c3ccccc3c2=O)cc1O [IVACAFTOR],15.6% and 17.89%,0.58% and 1.37%,78.42% and 33.56%,0.49% and 2.04%,13.02% and 8.16%,84.4% and 82.11%,100%,,7.13% and 10.2%,
CN1[C@@H](CC(=O)c2ccccc2)CCC[C@H]1C[C@H](O)c1ccccc1.Cl [LOBELINE HYDROCHLORIDE],12.24% and 13.68%,2.04% and 2.68%,74.92% and 33.56%,1.67% and 0%,11.3% and 14%,87.76% and 86.32%,100%,23.04% and 63.76%,10.46% and 6%,

# Same assay, conditions: human, 24 h, 1 µM, compound concentration 1 uM
row,SMILES,Population Hoechst High Intensity Objects (%)
1,CCCCC1=NC2(CCCC2)C(=O)N1Cc1ccc(-c2ccccc2-c2nnn[nH]2)cc1 [IRBESARTAN],4% and 7%
2,CC(C)(C)c1cc(C(C)(C)C)c(NC(=O)c2c[nH]c3ccccc3c2=O)cc1O [IVACAFTOR],0%
3,CN1[C@@H](CC(=O)c2ccccc2)CCC[C@H]1C[C@H](O)c1ccccc1.Cl [LOBELINE HYDROCHLORIDE],0%

# Same assay, conditions: human, 24 h, 10 µM, compound concentration 10 uM
SMILES,Population Apoptotic (%),Population Fragmented Nuclei (%),Population Healthy Nuclei (%),Population Hoechst High Intensity Objects (%),Population Membrane Permeable-Phenotype (%),Population Mitochondria Different-Phenotype (%),Population Mitotic Cells (%),Population Normal (%),Population Pyknosed Nuclei (%),Population Tubulin-Different-Phenotype (%)
Cl.Cl.OCCOCCN1CCN(C(c2ccccc2)c2ccc(Cl)cc2)CC1 (stereo not drawn) [HYDROXYZINE HYDROCHLORIDE],29% and 59%,10% and 8%,74% and 71%,8% and 22%,0%,55% and 72%,70% and 40%,91% and 77%,15% and 19%,49% and 43%
CCCCC1=NC2(CCCC2)C(=O)N1Cc1ccc(-c2ccccc2-c2nnn[nH]2)cc1 [IRBESARTAN],27% and 41%,6% and 11%,77%,3% and 10%,1% and 0%,37% and 49%,72% and 58%,96% and 89%,15% and 11%,32% and 22%
CC(C)(C)c1cc(C(C)(C)C)c(NC(=O)c2c[nH]c3ccccc3c2=O)cc1O [IVACAFTOR],52.29% and 35.25%,2.77% and 2.63%,,0.82% and 0%,0% and 3.85%,,47.71% and 64.75%,99.18% and 100%,30.19% and 80.26%,10.74% and 7.69%
CN1[C@@H](CC(=O)c2ccccc2)CCC[C@H]1C[C@H](O)c1ccccc1.Cl [LOBELINE HYDROCHLORIDE],16.35% and 24.8%,2.39% and 1.53%,69.95% and 34.69%,0%,1.52% and 1.47%,18.63% and 22.06%,83.65% and 75.2%,100%,27.66% and 63.78%,12.55% and 11.76%

# Same assay, conditions: human, 24 h, 10 µM, compound concentration 10 uM
row,SMILES,Total Cell Count
1,Cl.Cl.OCCOCCN1CCN(C(c2ccccc2)c2ccc(Cl)cc2)CC1 (stereo not drawn) [HYDROXYZINE HYDROCHLORIDE],472 and 383
2,CCCCC1=NC2(CCCC2)C(=O)N1Cc1ccc(-c2ccccc2-c2nnn[nH]2)cc1 [IRBESARTAN],287 and 434
3,CC(C)(C)c1cc(C(C)(C)C)c(NC(=O)c2c[nH]c3ccccc3c2=O)cc1O [IVACAFTOR],364 and 152
4,CN1[C@@H](CC(=O)c2ccccc2)CCC[C@H]1C[C@H](O)c1ccccc1.Cl [LOBELINE HYDROCHLORIDE],376 and 196

# Same assay, conditions: human, 48 h, 1 µM, compound concentration 1 uM
SMILES,Population Apoptotic (%),Population Fragmented Nuclei (%),Population Healthy Nuclei (%),Population Hoechst High Intensity Objects (%),Population Membrane Permeable-Phenotype (%),Population Mitochondria Different-Phenotype (%),Population Mitotic Cells (%),Population Normal (%),Population Pyknosed Nuclei (%),Population Tubulin-Different-Phenotype (%)
Cl.Cl.OCCOCCN1CCN(C(c2ccccc2)c2ccc(Cl)cc2)CC1 (stereo not drawn) [HYDROXYZINE HYDROCHLORIDE],23% and 46%,14%,79%,1% and 3%,1% and 0%,19%,76% and 53%,98% and 96%,5% and 6%,14% and 12%
CCCCC1=NC2(CCCC2)C(=O)N1Cc1ccc(-c2ccccc2-c2nnn[nH]2)cc1 [IRBESARTAN],29% and 23%,11% and 9%,81% and 84%,3% and 2%,0% and 1%,21% and 19%,70% and 76%,96% and 97%,7% and 6%,15% and 8%
CC(C)(C)c1cc(C(C)(C)C)c(NC(=O)c2c[nH]c3ccccc3c2=O)cc1O [IVACAFTOR],8.49% and 16.88%,2.06% and 0.56%,89.56% and 55.93%,0.24% and 0.56%,3.45% and 1.01%,,91.51% and 83.12%,99.76% and 99.44%,,
CN1[C@@H](CC(=O)c2ccccc2)CCC[C@H]1C[C@H](O)c1ccccc1.Cl [LOBELINE HYDROCHLORIDE],7.27% and 13.92%,2.75% and 1.71%,84.62% and 53.14%,0%,5.33% and 1.08%,11.75% and 19.35%,92.73% and 86.08%,100%,,

# Same assay, conditions: human, 48 h, 1 µM, compound concentration 1 uM
row,SMILES,Total Cell Count
1,Cl.Cl.OCCOCCN1CCN(C(c2ccccc2)c2ccc(Cl)cc2)CC1 (stereo not drawn) [HYDROXYZINE HYDROCHLORIDE],932 and 676
2,CCCCC1=NC2(CCCC2)C(=O)N1Cc1ccc(-c2ccccc2-c2nnn[nH]2)cc1 [IRBESARTAN],958 and 705

# Same assay, conditions: human, 48 h, 10 µM, compound concentration 10 uM
SMILES,Population Apoptotic (%),Population Fragmented Nuclei (%),Population Healthy Nuclei (%),Population Hoechst High Intensity Objects (%),Population Membrane Permeable-Phenotype (%),Population Mitochondria Different-Phenotype (%),Population Mitotic Cells (%),Population Normal (%),Population Pyknosed Nuclei (%),Population Tubulin-Different-Phenotype (%)
Cl.Cl.OCCOCCN1CCN(C(c2ccccc2)c2ccc(Cl)cc2)CC1 (stereo not drawn) [HYDROXYZINE HYDROCHLORIDE],38% and 60%,14% and 15%,76% and 72%,6% and 16%,0%,45% and 53%,61% and 40%,93% and 83%,9% and 12%,35%
CCCCC1=NC2(CCCC2)C(=O)N1Cc1ccc(-c2ccccc2-c2nnn[nH]2)cc1 [IRBESARTAN],25% and 46%,15% and 12%,75% and 80%,1% and 3%,0%,21% and 26%,75% and 53%,98% and 96%,9% and 6%,15%
CC(C)(C)c1cc(C(C)(C)C)c(NC(=O)c2c[nH]c3ccccc3c2=O)cc1O [IVACAFTOR],17.35% and 40.23%,2.23% and 4%,84.89% and 46.29%,0.13% and 1.69%,2.48% and 1.23%,34.21% and 56.79%,82.65% and 59.77%,99.87% and 98.31%,,
CN1[C@@H](CC(=O)c2ccccc2)CCC[C@H]1C[C@H](O)c1ccccc1.Cl [LOBELINE HYDROCHLORIDE],,2.84% and 1.89%,86.48% and 58.49%,0% and 0.75%,2.5% and 0%,30.22% and 37.42%,94.68% and 75.24%,100% and 99.25%,,

# Same assay, conditions: human, 48 h, 10 µM, compound concentration 10 uM
row,SMILES,Total Cell Count
1,Cl.Cl.OCCOCCN1CCN(C(c2ccccc2)c2ccc(Cl)cc2)CC1 (stereo not drawn) [HYDROXYZINE HYDROCHLORIDE],627 and 539
2,CCCCC1=NC2(CCCC2)C(=O)N1Cc1ccc(-c2ccccc2-c2nnn[nH]2)cc1 [IRBESARTAN],473 and 684
